Results published in ChEMBL document CHEMBL4396897, “Potent 5-Cyano-6-phenyl-pyrimidin-Based Derivatives Targeting DCN1-UBE2M Interaction” (J Med Chem, 2019).
The source made the active and inactive calls. The rule behind the calls is not given here.

Legend:
A549 [1] = test: Induction of apoptosis in human A549 cells assessed as late apoptotic cells at 10 uM after 48 hrs by Annexin V-FITC/propidium iodide staining based flow cytometry (reference value: 2.61%); format: functional
NCI-H1975 [2] = test: Effect on HO-1 accumulation in human […] cells transfected with DCN1 siRNA3 by densitometric method; format: functional, cell-based
How it was run: (§1)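 H1975 or PC9 cells seeded in 6-well plates for 16-24h, transfected with DCN1 siRNA#3 by lipofection, with or without compound, and collected three days later. Western blot for Cullin3, DCN1, NRF2, HO-1 and NQO1, with densitometry normalized to GAPDH. Three individual experiments, means ± SD.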

NCI-H1975 [3] = test: Induction of apoptosis in human NCI-NCI-H1975 cells assessed as early apoptotic cells at 2.5 uM after 48 hrs by Annexin V-FITC/propidium iodide staining based flow cytometry (reference value: 2.47%); format: functional
NCI-H1975 [4] = test: Effect on NRF2 accumulation in human NCI-H1975 cells transfected with DCN1 siRNA3 by densitometric method; format: functional, cell-based; how it was run: as §1
PC-9 [5] = test: Effect on HO-1 accumulation in human PC9 cells transfected with DCN1 siRNA3 by densitometric method; format: functional, cell-based; how it was run: as §1
A549 [6] = test: Induction of apoptosis in human A549 cells after 48 hrs by Annexin V-FITC/propidium iodide staining based flow cytometry; format: functional, cell-based
PC-9 [7] = test: Induction of apoptosis in human PC9 cells assessed as early apoptotic cells at 10 uM after 48 hrs by Annexin V-FITC/propidium iodide staining based flow cytometry (reference value: 1.36%); format: functional
How it was run: (§2)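 PC9 cells seeded in 6-well plates (1~2×10^6 cells/mL), incubated overnight, then exposed to 0, 2.5, 5 or 10µM compound for 48h. Harvested cells stained with Annexin-V-FITC/PI for 30 min and analysed by flow cytometry. Three individual experiments; means ± SD.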

NCI-H1975 [8] = test: Induction of apoptosis in human NCI-NCI-H1975 cells assessed as necrotic cells at 5 uM after 48 hrs by Annexin V-FITC/propidium iodide staining based flow cytometry (reference value: 0.94%); format: functional
PC-9 [9] = test: Effect on Cullin3 neddylation in human PC9 cells transfected with DCN1 siRNA3 by densitometric method; format: functional, cell-based; how it was run: as §1
PC-9 [10] = test: Effect on NRF2 accumulation in human PC9 cells transfected with DCN1 siRNA3 by densitometric method; format: functional, cell-based; how it was run: as §1
A549 [11] = test: Induction of apoptosis in human A549 cells assessed as viable cells at 5 uM after 48 hrs by Annexin V-FITC/propidium iodide staining based flow cytometry (reference value: 92.9%); format: functional; details: A549, 48 h, read-out: Activity
PC-9 [12] = test: Inhibition of colony formation in human PC9 cells after 7 days by crystal violet staining based microscopic analysis; format: functional, cell-based
How it was run: (§3)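 H1975, PC9 and A549 cells seeded at 1×10^3 cells per well and cultured overnight, then given fresh medium with compound at 0, 0.625, 1.25, 2.5, 5 or 10μM for 7 days. Cells fixed, stained with 0.1% crystal violet and imaged by microscopy; dye then dissolved and read on a plate reader. Three experiments; means ± SD.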

ECa-109 cell line = test: Antiproliferative activity against human EC109 after 72 hrs by MTT assay; format: functional, cell-based
How it was run: (§4)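 MTT viability assay: cells seeded at 2~5×10^3 per well, exposed to serial dilutions of compound for 72h, then MTT (5 mg/mL in PBS) added for 4h at 37°C. Formazan dissolved in DMSO and read at 490nm. IC50 reported as mean ± SD of three independent experiments.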

PC-9 [13] = test: Induction of apoptosis in human PC9 cells assessed as early apoptotic cells at 5 uM after 48 hrs by Annexin V-FITC/propidium iodide staining based flow cytometry (reference value: 1.36%); format: functional; how it was run: as §2
A549 [14] = test: Induction of apoptosis in human A549 cells assessed as early apoptotic cells at 10 uM after 48 hrs by Annexin V-FITC/propidium iodide staining based flow cytometry (reference value: 3.63%); format: functional
NCI-H1975 [15] = test: Induction of apoptosis in human NCI-NCI-H1975 cells assessed as late apoptotic cells at 10 uM after 48 hrs by Annexin V-FITC/propidium iodide staining based flow cytometry (reference value: 0.46%); format: functional
NCI-H1975 [16] = test: Induction of apoptosis in human NCI-NCI-H1975 cells assessed as late apoptotic cells at 5 uM after 48 hrs by Annexin V-FITC/propidium iodide staining based flow cytometry (reference value: 0.46%); format: functional
DCN1-like protein 1 = DCN1-like protein 1 (Homo sapiens, UniProt Q96GG9)
Sequence of DCN1-like protein 1 (Q96GG9 whole entry, looked up): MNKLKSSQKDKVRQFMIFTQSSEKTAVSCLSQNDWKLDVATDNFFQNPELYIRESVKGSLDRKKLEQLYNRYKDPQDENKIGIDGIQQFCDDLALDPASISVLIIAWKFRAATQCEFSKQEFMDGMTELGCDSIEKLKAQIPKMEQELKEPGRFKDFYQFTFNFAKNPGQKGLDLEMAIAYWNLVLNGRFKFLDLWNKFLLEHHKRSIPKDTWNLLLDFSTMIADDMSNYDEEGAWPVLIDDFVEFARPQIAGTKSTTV

PC-9 [17] = test: Induction of apoptosis in human PC9 cells assessed as viable cells at 10 uM after 48 hrs by Annexin V-FITC/propidium iodide staining based flow cytometry (reference value: 95.7%); format: functional; details: PC-9, 48 h, read-out: Activity; how it was run: as §2
PC-9 [18] = test: Induction of apoptosis in human PC9 cells assessed as late apoptotic cells at 10 uM after 48 hrs by Annexin V-FITC/propidium iodide staining based flow cytometry (reference value: 1.57%); format: functional
NCI-H1975 [19] = test: Antiproliferative activity against human NCI-NCI-H1975 by MTT assay; format: functional, cell-based; details: TDE = time-dependent effect
A549 [20] = test: Inhibition of colony formation in human A549 cells after 7 days by crystal violet staining based microscopic analysis; format: functional, cell-based; how it was run: as §3
A549 [21] = test: Induction of apoptosis in human A549 cells assessed as necrotic cells at 5 uM after 48 hrs by Annexin V-FITC/propidium iodide staining based flow cytometry (reference value: 0.88%); format: functional
PC-9 [22] = test: Antiproliferative activity against human PC9 by MTT assay; format: functional, cell-based; how it was run: as §4
PC-9 [23] = test: Effect on NQO1 accumulation in human PC9 cells transfected with DCN1 siRNA3 by densitometric method; format: functional, cell-based; how it was run: as §1
NCI-H1975 [24] = test: Induction of apoptosis in human NCI-NCI-H1975 cells assessed as viable cells at 2.5 uM after 48 hrs by Annexin V-FITC/propidium iodide staining based flow cytometry (reference value: 96.1%); format: functional; details: NCI-H1975, 48 h, read-out: Activity
A549 [25] = test: Induction of apoptosis in human A549 cells assessed as late apoptotic cells at 2.5 uM after 48 hrs by Annexin V-FITC/propidium iodide staining based flow cytometry (reference value: 2.61%); format: functional
NCI-H1975 [26] = test: Induction of apoptosis in human NCI-NCI-H1975 cells assessed as viable cells at 5 uM after 48 hrs by Annexin V-FITC/propidium iodide staining based flow cytometry (reference value: 96.1%); format: functional; details: NCI-H1975, 48 h, read-out: Activity
A549 [27] = test: Induction of apoptosis in human A549 cells assessed as late apoptotic cells at 5 uM after 48 hrs by Annexin V-FITC/propidium iodide staining based flow cytometry (reference value: 2.61%); format: functional
NCI-H1975 [28] = test: Effect on NQO1 accumulation in human NCI-H1975 cells transfected with DCN1 siRNA3 by densitometric method; format: functional, cell-based; how it was run: as §1
PC-9 [29] = test: Induction of apoptosis in human PC9 cells after 48 hrs by Annexin V-FITC/propidium iodide staining based flow cytometry; format: functional, cell-based; how it was run: as §2

ΔTm (DCN1-like protein 1): 7 °C
IC50 (PC-9 [22]): 1110 nM
SMILES: C#CCSc1nc(Sc2nccs2)c(C#N)c(-c2ccc(C)cc2)n1
Activity (A549 [1]): 81.1%
Activity (NCI-H1975 [2]): inactive
Activity (NCI-H1975 [3]): 9.47%
Activity (NCI-H1975 [4]): inactive
Activity (PC-9 [5]): inactive
Activity (A549 [6]): Dose-dependent effect
Activity (PC-9 [7]): 1.97%
Activity (NCI-H1975 [8]): 4.92%
Activity (PC-9 [9]): inactive
Activity (PC-9 [10]): inactive
viability at 5 µM (A549 [11]): 52.6%
inhibition (PC-9 [12]): Dose-dependent effect
Activity (ECa-109 cell line): Active
Activity (PC-9 [13]): 8.15%
Activity (A549 [14]): 2.52%
Activity (NCI-H1975 [15]): 46.9%
Activity (NCI-H1975 [16]): 29%
viability at 10 µM (PC-9 [17]): 23.4%
Activity (PC-9 [18]): 57.2%
Activity (NCI-H1975 [19]): Tde
inhibition (A549 [20]): Dose-dependent effect
Activity (A549 [21]): 7.02%
Activity (PC-9 [22]; TDE = time-dependent effect): Tde
Activity (PC-9 [23]): inactive
viability at 2.5 µM (NCI-H1975 [24]): 80%
Activity (A549 [25]): 10.3%
viability at 5 µM (NCI-H1975 [26]): 37.7%
Activity (A549 [27]): 31.6%
Activity (NCI-H1975 [28]): inactive
Activity (PC-9 [29]): Dose-dependent effect
